Results: publication PMC5392356 (Nature chemical biology, 2017)

Tests used:
Brd4 [1] = molecular target: T1, Brd4 (Homo sapiens, UniProt O60885); assay: Isobaric tagging; assay type: cell-based; conditions: HeLa cells, AT1 1 µM, 24 h; 5,674 proteins quantified
Brd3 [2] = molecular target: T2, Brd3 (Homo sapiens, UniProt Q15059); assay: Isobaric tagging; assay type: cell-based; conditions: HeLa cells, 24 h, proteomics
Brd2 [3] = molecular target: T3, Brd2 (Homo sapiens, UniProt P25440); assay: BET protein degradation in HeLa cells, Western blot; assay type: cell-based; conditions: 24 h
T3 sequence (P25440 whole entry): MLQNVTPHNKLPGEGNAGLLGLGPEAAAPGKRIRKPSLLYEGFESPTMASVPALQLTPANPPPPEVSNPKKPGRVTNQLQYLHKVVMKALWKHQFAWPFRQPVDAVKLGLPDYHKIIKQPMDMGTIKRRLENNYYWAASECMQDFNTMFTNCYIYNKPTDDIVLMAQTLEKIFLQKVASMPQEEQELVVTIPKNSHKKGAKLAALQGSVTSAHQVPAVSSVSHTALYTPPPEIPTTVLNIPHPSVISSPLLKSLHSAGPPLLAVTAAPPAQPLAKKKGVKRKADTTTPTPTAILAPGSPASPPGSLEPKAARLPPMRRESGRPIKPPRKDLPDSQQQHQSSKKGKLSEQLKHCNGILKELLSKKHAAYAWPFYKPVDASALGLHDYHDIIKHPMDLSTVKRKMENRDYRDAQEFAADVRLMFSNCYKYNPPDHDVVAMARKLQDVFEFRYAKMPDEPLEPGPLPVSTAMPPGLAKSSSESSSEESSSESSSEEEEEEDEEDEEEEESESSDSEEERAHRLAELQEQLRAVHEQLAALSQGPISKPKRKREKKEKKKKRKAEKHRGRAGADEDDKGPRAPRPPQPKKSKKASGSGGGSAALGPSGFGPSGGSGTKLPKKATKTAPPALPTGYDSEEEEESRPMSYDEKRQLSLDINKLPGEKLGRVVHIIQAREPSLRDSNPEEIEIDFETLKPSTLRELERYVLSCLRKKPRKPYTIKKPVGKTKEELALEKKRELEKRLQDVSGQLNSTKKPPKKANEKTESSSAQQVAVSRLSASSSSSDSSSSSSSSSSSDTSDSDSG
How it was run: (§1)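 HeLa cells were kept in DMEM with 10% FBS, […], penicillin/streptomycin at 37 °C, 5% CO2. They were seeded in six-well plates and treated the next day. They were PBS-washed and lysed on ice in RIPA with protease inhibitors, Benzonase and 0.5 mM MgCl2, then sonicated and centrifuged. Protein was quantified by BCA. Immunoblots used Brd2, Brd3, Brd4 and β-actin antibodies with IRDye 800CW secondaries; band intensities were quantified on an Odyssey imager.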

VCB and Brd4^BD2 = VCB and Brd4^BD2 (Homo sapiens, UniProt O60885+P40337); assay: ITC, VCB titrated into PROTAC:BD complex; assay type: binding
Sequence of VCB and Brd4^BD2 (P40337 54-213, other chains not shown): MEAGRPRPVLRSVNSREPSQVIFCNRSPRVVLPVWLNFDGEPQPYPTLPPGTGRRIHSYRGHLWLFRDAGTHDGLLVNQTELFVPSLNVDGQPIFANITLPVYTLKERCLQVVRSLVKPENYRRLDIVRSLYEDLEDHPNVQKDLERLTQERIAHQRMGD
Sequence of VCB and Brd4^BD2 (Q15370 1-104, other chains not shown, further chain): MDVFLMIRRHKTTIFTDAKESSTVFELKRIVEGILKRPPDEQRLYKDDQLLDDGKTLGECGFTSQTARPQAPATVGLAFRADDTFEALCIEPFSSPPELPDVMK
Sequence of VCB and Brd4^BD2 (Q15369 17-112, other chains not shown, further chain): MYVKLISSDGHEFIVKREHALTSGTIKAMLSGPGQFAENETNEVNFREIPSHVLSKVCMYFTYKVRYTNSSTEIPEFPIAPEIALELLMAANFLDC

Brd3 [4] = molecular target: T2, Brd3; assay: BET protein degradation in HeLa cells, Western blot; assay type: cell-based; conditions: 24 h
How it was run: as §1

Brd4 [5] = molecular target: T1, Brd4; assay: as above; assay type: cell-based; conditions: 24 h, 1–3 μM
How it was run: as §1

Brd2 [6] = molecular target: T3, Brd2; assay: Isobaric tagging; assay type: cell-based; conditions: HeLa cells, 24 h, proteomics
[7] = ITC 25 °C, VCB into PROTAC:Brd4^BD2 vs VCB into PROTAC

T2 sequence (Q15059 whole entry): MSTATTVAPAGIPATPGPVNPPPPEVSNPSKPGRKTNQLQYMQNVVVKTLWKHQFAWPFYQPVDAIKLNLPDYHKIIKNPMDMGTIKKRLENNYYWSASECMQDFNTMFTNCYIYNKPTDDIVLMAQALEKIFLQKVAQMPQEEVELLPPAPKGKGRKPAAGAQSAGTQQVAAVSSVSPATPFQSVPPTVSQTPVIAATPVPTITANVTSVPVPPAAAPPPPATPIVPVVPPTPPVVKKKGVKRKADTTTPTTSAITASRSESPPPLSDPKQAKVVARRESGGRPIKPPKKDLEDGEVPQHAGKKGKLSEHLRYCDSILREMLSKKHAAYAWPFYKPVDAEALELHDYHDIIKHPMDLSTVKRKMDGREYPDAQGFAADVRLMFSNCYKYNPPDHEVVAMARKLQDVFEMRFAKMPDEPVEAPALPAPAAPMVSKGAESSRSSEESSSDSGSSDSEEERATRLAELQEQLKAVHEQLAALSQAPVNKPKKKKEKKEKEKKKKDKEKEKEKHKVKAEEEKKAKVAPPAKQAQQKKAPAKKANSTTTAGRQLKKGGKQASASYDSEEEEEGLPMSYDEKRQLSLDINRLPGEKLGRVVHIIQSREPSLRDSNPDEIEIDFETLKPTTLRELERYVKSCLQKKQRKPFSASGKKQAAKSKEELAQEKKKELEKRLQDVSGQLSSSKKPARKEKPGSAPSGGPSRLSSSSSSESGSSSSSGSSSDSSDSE

CC(=O)N[C@H](C(=O)N1C[C@H](O)C[C@H]1C(=O)NCc1ccc(-c2scnc2C)cc1)C(C)(C)SCCCCCCNC(=O)C[C@@H]1N=C(c2ccc(Cl)cc2)c2c(sc(C)c2C)-n2c(C)nnc21 [AT1, (2S,4R)-1-((R)-2-acetamido-3-((6-(2-((S)-4-(4-chlorophenyl)-2,3,9-trimethyl-6H-thieno[3,2-f][1,2,4]triazolo[4,3-a][1,4]diazepin-6-yl)acetamido)hexyl)thio)-3-methylbutanoyl)-4-hydroxy-N-(4-(4-methylthiazol-5-yl)benzyl)pyrrolidine-2-carboxamide]
Brd4 protein level after treatment (depleted to) (Brd4 [1]): ~ 40% | effect on protein level of Brd3 (Brd3 [2]): no effect on protein levels | activity against Brd2 (protein level by immunoblot) (Brd2 [3]): negligible activity | ΔpKd (pKd ternary − pKd binary) (VCB and Brd4^BD2; [7]): 0.84 ± 0.07 | α (cooperativity, Kd binary/Kd ternary) (VCB and Brd4^BD2; [7]): 7 | ΔG (binary + ternary), stability of ternary complex (VCB and Brd4^BD2; ITC, Brd4^BD2): -20.2 ± 0.2 kcal/mol | activity against Brd3 (protein level by immunoblot) (Brd3 [4]): negligible activity | Brd4 protein level by immunoblot (Brd4 [5]): depletion of Brd4 | effect on protein level of Brd2 (Brd2 [6]): no effect on protein levels
